From ChEMBL document CHEMBL3997766, “Synthesis and pre-clinical studies of new amino-acid ester thiazolide prodrugs” (Eur J Med Chem, 2017)

Key:
Plasma [1] = assay: Drug level in Sprague-Dawley rat plasma treated with RM-5061 at 10 to 75 mg/kg administered via oral gavage qd for 28 consecutive days; assay type: ADME, organism-based; details: in vivo
In short: (§1)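 In a sub-acute study, Sprague-Dawley rats were dosed once daily for 28 consecutive days at 10, 30 or 75 mg/kg, given as a yellow suspension. There were four groups of up to 30 rats each (15M/15F) to assess systemic exposure.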

Canis familiaris = assay: Drug level in Beagle dog plasma treated with RM-5061 up to 25 mg/kg administered orally as gelatin capsule once daily for 28 days measured on day 1 and 29; assay type: ADME, organism-based, Canis lupus familiaris; details: in vivo, po, 672 h
In short: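 Beagle dogs received the drug orally in a single gelatin capsule at 5, 15 or 25 mg/kg once daily for 28 consecutive days in a sub-acute toxicity study assessing systemic exposure.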

Plasma [2] = assay: Elimination half life in Sprague-Dawley rat assessed as tizoxanide-glucuronide level in plasma at 10 to 75 mg/kg administered via oral gavage qd for 28 consecutive days; assay type: ADME, organism-based; details: in vivo; in short: as §1
Rattus norvegicus [3] = assay: AUC (0 to t) in Sprague-Dawley rat assessed as RM-4848 level in plasma at 6 mg/kg, iv administered as single dose; assay type: ADME, organism-based; details: in vivo
In short: (§2)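 Rats in groups of three received one compound as a single oral dose (30 mg/kg) or a single intravenous injection (6 mg/kg), with four compounds studied separately. Serial blood samples were drawn at 5, 10, 15 and 30 min and at 1, 2, 4, 8, 23 and 24 h post-dose. Plasma parent drug and metabolites were quantified and PK parameters were derived.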

Rattus norvegicus [4] = assay: Cmax in Sprague-Dawley rat assessed as RM-4848-glucuronide level in plasma at 30 mg/kg, po administered as single dose; assay type: ADME, organism-based; set-up: dose 30 mg/kg, route oral; details: in vivo; in short: as §2
Rattus norvegicus [5] = assay: AUC (0 to t) in Sprague-Dawley rat assessed as RM-4848-glucuronide level at 6 mg/kg, iv administered as single dose; assay type: ADME, organism-based; details: in vivo; in short: as §2
Rattus norvegicus [6] = assay: Tmax in Sprague-Dawley rat assessed as RM4848-glucuronide level in plasma at 30 mg/kg, po administered as single dose; assay type: ADME, organism-based; details: in vivo
In short: (§3)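 Rats in groups of three got a single oral dose (30 mg/kg) or a single intravenous injection (6 mg/kg). Serial blood samples were taken at 5, 10, 15 and 30 min and at 1, 2, 4, 8, 23 and 24 h post-dose for plasma drug and glucuronide levels. Bioavailability came from oral versus intravenous AUC after dose correction to 30 mg/kg.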

Plasma [7] = assay: Drug metabolism in Sprague-Dawley rat assessed as RM-4848-glucuronide formation in plasma at 30 mg/kg, po administered as single dose; assay type: ADME, organism-based; details: in vivo; in short: as §2
Rattus norvegicus [8] = assay: AUC (0 to t) in Sprague-Dawley rat assessed as RM-4848-glucuronide level in plasma at 30 mg/kg, po administered as single dose; assay type: ADME, organism-based; details: in vivo; in short: as §2
Rattus norvegicus [9] = assay: Tmax in Sprague-Dawley rat assessed as RM-4848 level in plasma at 6.2 mg/kg, iv; assay type: ADME, organism-based; details: in vivo; in short: as §3
Plasma [10] = assay: Drug metabolism in Sprague-Dawley rat assessed as RM-4848-glucuronide formation in plasma at 6.2 mg/kg, iv at 0.083 hrs post dose; assay type: ADME, organism-based; details: in vivo
Rattus norvegicus [11] = assay: Cmax in Sprague-Dawley rat assessed as RM-4848 level in plasma at 6 mg/kg, iv administered as single dose; assay type: ADME, organism-based; set-up: dose 6 mg/kg, route intravenous; details: in vivo; in short: as §2
Rattus norvegicus [12] = assay: Cmax in Sprague-Dawley rat assessed as RM-4848 level in plasma at 30 mg/kg, po administered as single dose; assay type: ADME, organism-based; set-up: dose 30 mg/kg, route oral; details: in vivo; in short: as §2
Rattus norvegicus [13] = assay: Oral bioavailability in Sprague-Dawley rat assessed as RM-4848 level in plasma at 30 mg/kg administered as single dose; assay type: ADME, organism-based; details: in vivo
In short: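 Groups of three rats received a single oral dose (30 mg/kg) or intravenous dose (6 mg/kg), with serial blood sampling from 5 min to 24 h. Absolute bioavailability came from the AUC after oral versus intravenous dosing, with the AUC corrected for dose to 30 mg/kg.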

Rattus norvegicus [14] = assay: Tmax in Sprague-Dawley rat assessed as RM-4848-glucuronide level in plasma at 6.2 mg/kg, iv; assay type: ADME, organism-based; details: in vivo; in short: as §3
Rattus norvegicus [15] = assay: Elimination half life in Sprague-Dawley rat assessed as RM-4848 level in plasma at 6.2 mg/kg, iv; assay type: ADME, organism-based; details: in vivo
Rattus norvegicus [16] = assay: Elimination half life in Sprague-Dawley rat assessed as RM-4848 level in plasma at 30 mg/kg, po administered as single dose; assay type: ADME, organism-based; details: in vivo; in short: as §2
Rattus norvegicus [17] = assay: Cmax in Sprague-Dawley rat assessed as RM-4848-glucuronide level at 6 mg/kg, iv administered as single dose; assay type: ADME, organism-based; set-up: dose 6 mg/kg, route intravenous; details: in vivo; in short: as §2
Rattus norvegicus [18] = assay: Elimination half life in Sprague-Dawley rat assessed as RM-4848-glucuronide level at 30 mg/kg, po administered as single dose; assay type: ADME, organism-based; details: in vivo; in short: as §2
Rattus norvegicus [19] = assay: AUC (0 to t) in Sprague-Dawley rat assessed as RM-4848 level in plasma at 30 mg/kg, po administered as single dose; assay type: ADME, organism-based; details: in vivo; in short: as §2
Rattus norvegicus [20] = assay: Elimination half life in Sprague-Dawley rat assessed as RM-4848-glucuronide level at 6.2 mg/kg, iv; assay type: ADME, organism-based; details: in vivo
Plasma [21] = assay: Drug metabolism in Sprague-Dawley rat assessed as RM-4848 formation in plasma at 30 mg/kg, po administered as single dose measured at 0.083 to 4 hrs post dose; assay type: ADME, organism-based; details: in vivo; in short: as §2
[22] = Prodrug activation at room temperature after 3 weeks assessed as tizoxanide formation by NMR method
Rattus norvegicus [23] = assay: Tmax in male Sprague-Dawley rat assessed as Tizoxanide-glucuronide level in plasma at 6 mg/kg, iv administered as single dose; assay type: ADME, organism-based; details: in vivo
In short: (§4)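 Plasma tizoxanide and tizoxanide glucuronide were measured and PK parameters derived. AUCs were dose-corrected to 30 mg/kg for bioavailability.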

Rattus norvegicus [24] = assay: Tmax in female Sprague-Dawley rat assessed as Tizoxanide level in plasma at 30 mg/kg, po; assay type: ADME, organism-based; details: in vivo; in short: as §4
Plasma [25] = assay: Drug metabolism in Sprague-Dawley rat assessed as tizoxanide-glucuronide formation in plasma at 30 mg/kg, po administered as single dose measured after 5 mins; assay type: ADME, organism-based; details: in vivo; in short: as §4
Rattus norvegicus [26] = assay: AUC (0 to t) in Sprague-Dawley rat assessed as Tizoxanide level at 30 mg/kg, po administered as single dose; assay type: ADME, organism-based; details: in vivo; in short: as §4
Rattus norvegicus [27] = assay: Tmax in female Sprague-Dawley rat assessed as tizoxanide-glucuronide level in plasma at 30 mg/kg, po administered as single dose; assay type: ADME, organism-based; details: in vivo; in short: as §4
Rattus norvegicus [28] = assay: AUC (0 to t) in Sprague-Dawley rat assessed as Tizoxanide level in plasma at 6 mg/kg, iv administered as single dose; assay type: ADME, organism-based; details: in vivo; in short: as §4
[29] = Drug excretion in po dosed human faeces; assay type: ADME, organism-based, Feces; details: read-out: Drug excretion
Rattus norvegicus [30] = assay: AUC (0 to t) in Sprague-Dawley rat assessed as tizoxanide-glucuronide level in plasma at 30 mg/kg, po administered as single dose; assay type: ADME, organism-based; details: in vivo; in short: as §4
Rattus norvegicus [31] = assay: Cmax in Sprague-Dawley rat assessed as Tizoxanide level in plasma at 6 mg/kg, iv administered as single dose; assay type: ADME, organism-based; set-up: dose 6 mg/kg, route intravenous; details: in vivo; in short: as §2
Rattus norvegicus [32] = assay: Cmax in Sprague-Dawley rat assessed as tizoxanide-glucuronide level in plasma at 30 mg/kg, po administered as single dose; assay type: ADME, organism-based; set-up: dose 30 mg/kg, route oral; details: in vivo; in short: as §2
Rattus norvegicus [33] = assay: Tmax in male Sprague-Dawley rat assessed as Tizoxanide level in plasma at 30 mg/kg, po; assay type: ADME, organism-based; details: in vivo; in short: as §4
Rattus norvegicus [34] = assay: Elimination half life in Sprague-Dawley rat assessed as Tizoxanide level in plasma at 6 mg/kg, iv administered as single dose; assay type: ADME, organism-based; details: in vivo; in short: as §4
Rattus norvegicus [35] = assay: Cmax in Sprague-Dawley rat assessed as Tizoxanide level in plasma at 30 mg/kg, po administered as single dose; assay type: ADME, organism-based; set-up: dose 30 mg/kg, route oral; details: in vivo; in short: as §2
Rattus norvegicus [36] = assay: Cmax in Sprague-Dawley rat assessed as Tizoxanide-glucuronide level in plasma at 6 mg/kg, iv administered as single dose; assay type: ADME, organism-based; set-up: dose 6 mg/kg, route intravenous; details: in vivo; in short: as §2
Rattus norvegicus [37] = assay: AUC (0 to t) in male Sprague-Dawley rat assessed as Tizoxanide-glucuronide level in plasma at 6 mg/kg, iv administered as single dose; assay type: ADME, organism-based; details: in vivo; in short: as §4
Rattus norvegicus [38] = assay: Tmax in male Sprague-Dawley rat assessed as tizoxanide-glucuronide level in plasma at 30 mg/kg, po administered as single dose; assay type: ADME, organism-based; details: in vivo; in short: as §4
[39] = Drug excretion in po dosed human urine; assay type: ADME, organism-based; details: read-out: Drug excretion
[40] = Oral bioavailability in human; assay type: ADME, organism-based; details: in vivo
Rattus norvegicus [41] = assay: Tmax in female Sprague-Dawley rat assessed as Tizoxanide-glucuronide level in plasma at 6 mg/kg, iv administered as single dose; assay type: ADME, organism-based; details: in vivo; in short: as §4

O=C(Nc1ncc([N+](=O)[O-])s1)c1ccccc1O[C@@H]1O[C@H](C(=O)O)[C@@H](O)[C@H](O)[C@H]1O
Drug metabolism (Plasma [1]): Metabolite_Detected
Drug metabolism (Canis familiaris): Metabolite_Detected
beta t1/2 (Plasma [2]): 90 to 660 min

CC(C)(C)[C@H](N)C(=O)Oc1ccccc1C(=O)Nc1ncc(Cl)s1.Cl
AUCt (Rattus norvegicus [3]): 631 ng·h/mL
Cmax (Rattus norvegicus [4]): 7290 ng/mL
AUCt (Rattus norvegicus [5]): 7610 ng·h/mL
Tmax (Rattus norvegicus [6]): 30 min
Drug metabolism (Plasma [7]): Metabolite_Detected
AUCt (Rattus norvegicus [8]): 19400 ng·h/mL
Tmax (Rattus norvegicus [9]): 4.98 min
Drug metabolism (Plasma [10]): Metabolite_Detected
Cmax (Rattus norvegicus [11]): 2650 ng/mL
Cmax (Rattus norvegicus [12]): 622 ng/mL
F (Rattus norvegicus [13]): 23%
Tmax (Rattus norvegicus [14]): 15 to 30 min
beta t1/2 (Rattus norvegicus [15]): 54.6 min
beta t1/2 (Rattus norvegicus [16]): 84 to 156 min
Cmax (Rattus norvegicus [17]): 5570 ng/mL
beta t1/2 (Rattus norvegicus [18]): 206 min
AUCt (Rattus norvegicus [19]): 715 ng·h/mL
beta t1/2 (Rattus norvegicus [20]): 189 min
Drug metabolism (Plasma [21]): Metabolite_Detected

CC(C)[C@H](N)C(=O)Oc1ccccc1C(=O)Nc1ncc([N+](=O)[O-])s1
Drug metabolism [22]: 20%

CC(=O)Oc1ccccc1C(=O)Nc1ncc([N+](=O)[O-])s1 [NITAZOXANIDE]
Tmax (Rattus norvegicus [23]): 24 min
Tmax (Rattus norvegicus [24]): 126 min
Drug metabolism (Plasma [25]): Metabolite_Detected
AUCt (Rattus norvegicus [26]): 2040 ng·h/mL
Tmax (Rattus norvegicus [27]): 84 min
AUCt (Rattus norvegicus [28]): 14100 ng·h/mL
dose excreted [29]: 64%
AUCt (Rattus norvegicus [30]): 15950 ng·h/mL
Cmax (Rattus norvegicus [31]): 20500 ng/mL
Cmax (Rattus norvegicus [32]): 4620 ng/mL
Tmax (Rattus norvegicus [33]): 42 min
beta t1/2 (Rattus norvegicus [34]): 12 min
Cmax (Rattus norvegicus [35]): 742 ng/mL
Cmax (Rattus norvegicus [36]): 11050 ng/mL
AUCt (Rattus norvegicus [37]): 6500 ng·h/mL
Tmax (Rattus norvegicus [38]): 42 min
dose excreted [39]: 33%
bioavailability [40]: ≤ 30%
Tmax (Rattus norvegicus [41]): 42 min
